Measured values published in ChEMBL document CHEMBL1158040, “Biological activities and 3D QSAR studies of a series of Delisea pulchra (cf. fimbriata) derived natural products” (J Nat Prod, 2006).
In brackets after ≈: the same amount, converted by molar mass. Activity calls are given as the source filed them. No cut-off for these calls is given here.

System: Penicillium oxalicum
Assay: Antimicrobial activity against Penicillium oxalicum at 5 ug
Type: functional
Settings: read-out: IZ
Procedure, shortened: (§1)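 Direct bioautography: each compound is spotted onto TLC plates and the solvent evaporated. The test organism is then grown directly on the plate. Growth inhibition is scored at the spot as active (+) or very active (++). Where a number is given, it is the radius in mm of the inhibition zone around the spot.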

Structure (SMILES) | zone of inhibition at 5 µg/disc [mm]
CCCCC1=C(Br)C(=C(Br)Br)OC1=O | 13
CCCCC1=C(Br)/C(=C/Br)OC1=O | 3

System: not listed separately
Assay: Cytotoxicity against human Col1 cells
Type: functional
Settings: read-out: ED50 (the source's name)

Structure (SMILES) | EC50 [µg/mL]
CCCCC1=C(Br)C(=C(Br)Br)OC1=O | 12.4 (≈ 31.9 µM)
CCCCC1=C(Br)/C(=C/Br)OC1=O | > 20

System: P388
Assay: Cytotoxicity against mouse P388 cells
Type: functional
Settings: read-out: ED50 (the source's name)

Structure (SMILES) | EC50 [µg/mL]
CCCCC1=C(Br)C(=C(Br)Br)OC1=O | > 5
CCCCC1=C(Br)/C(=C/Br)OC1=O | > 5

System: Penicillium oxalicum
Assay: Antimicrobial activity against Penicillium oxalicum at 10 ug
Type: functional
Settings: read-out: IZ
Procedure, shortened: as §1

Structure (SMILES) | zone of inhibition at 10 µg/disc [mm]
CCCCC1=C(Br)C(=C(Br)Br)OC1=O | 11
CCCCC1=C(Br)/C(=C/Br)OC1=O | 3

System: Penicillium oxalicum
Assay: Antimicrobial activity against Penicillium oxalicum at 0.8 ug
Type: functional
Settings: read-out: IZ
Procedure, shortened: as §1

Structure (SMILES) | zone of inhibition at 0.8 µg/disc [mm]
Clc1ccc(COC(Cn2ccnc2)c2ccc(Cl)cc2Cl)c(Cl)c1 (stereo unspecified) [MICONAZOLE] | 3

System: Plasmodium falciparum
Assay: Antimalarial activity against chloroquine-sensitive Plasmodium falciparum D6 at 10 ug/ml
Type: functional
Settings: not given

Structure (SMILES) | Activity [%]
CCCCC1=C(Br)C(=C(Br)Br)OC1=O | >50
CCCCC1=C(Br)/C(=C/Br)OC1=O | >50

System: Monocyte
Assay: Inhibition of IL1 biosynthesis in human monocytes
Type: functional, cell-based
Settings: not given

Structure (SMILES) | IC50 [nM]
CCCCC1=C(Br)C(=C(Br)Br)OC1=O | 3000

System: Micrococcus luteus
Assay: Antimicrobial activity against Micrococcus luteus at 0.1 ug
Type: functional, organism-based
Settings: not given
Procedure, shortened: as §1

Structure (SMILES) | Activity
CCCCC1=C(Br)/C(=C/Br)OC1=O | inactive

System: KB
Assay: Cytotoxicity against human KB cells
Type: functional
Settings: read-out: ED50 (the source's name)

Structure (SMILES) | EC50 [µg/mL]
CCCCC1=C(Br)C(=C(Br)Br)OC1=O | > 20
CCCCC1=C(Br)/C(=C/Br)OC1=O | > 20

System: Escherichia coli
Assay: Antimicrobial activity against Escherichia coli at 1 ug
Type: functional, organism-based
Settings: not given
Procedure, shortened: as §1

Structure (SMILES) | Activity
CCCCC1=C(Br)C(=C(Br)Br)OC1=O | inactive
CCCCC1=C(Br)/C(=C/Br)OC1=O | inactive

System: ZR-75-1
Assay: Cytotoxicity against human ZR-75-1 cells
Type: functional
Settings: read-out: ED50 (the source's name)

Structure (SMILES) | EC50 [µg/mL]
CCCCC1=C(Br)C(=C(Br)Br)OC1=O | 8.6 (≈ 22.1 µM)
CCCCC1=C(Br)/C(=C/Br)OC1=O | 10.2 (≈ 32.9 µM)

System: not listed separately
Assay: Cytotoxicity against human U373 cells
Type: functional, U-373MG ATCC
Settings: U373 MG, read-out: ED50 (the source's name)

Structure (SMILES) | EC50 [µg/mL]
CCCCC1=C(Br)C(=C(Br)Br)OC1=O | > 20
CCCCC1=C(Br)/C(=C/Br)OC1=O | 10 (≈ 32.3 µM)

System: KB
Assay: Cytotoxicity against vinblastine-sensitive human KB cells
Type: functional
Settings: read-out: ED50 (the source's name)

Structure (SMILES) | EC50 [µg/mL]
CCCCC1=C(Br)C(=C(Br)Br)OC1=O | > 20
CCCCC1=C(Br)/C(=C/Br)OC1=O | > 20

System: Monocyte
Assay: Inhibition of LPS-stimulated IL1 production in human monocytes
Type: functional, cell-based
Settings: not given

Structure (SMILES) | IC50 [nM]
CCCCC1=C(Br)C(=C(Br)Br)OC1=O | 1800

System: Escherichia coli
Assay: Antimicrobial activity against Escherichia coli at 10 ug
Type: functional, organism-based
Settings: not given
Procedure, shortened: as §1

Structure (SMILES) | Activity
CCCCC1=C(Br)C(=C(Br)Br)OC1=O | Active
CCCCC1=C(Br)/C(=C/Br)OC1=O | Active

System: not listed separately
Assay: Inhibition of PKC
Settings: not given

Structure (SMILES) | IC50 [nM]
CCCCC1=C(Br)C(=C(Br)Br)OC1=O | ≥ 200000

System: Micrococcus luteus
Assay: Antimicrobial activity against Micrococcus luteus at 1 ug
Type: functional, organism-based
Settings: not given
Procedure, shortened: as §1

Structure (SMILES) | Activity
CCCCC1=C(Br)C(=C(Br)Br)OC1=O | inactive
CCCCC1=C(Br)/C(=C/Br)OC1=O | Active

System: Lu1
Assay: Cytotoxicity against human Lu1 cells
Type: functional
Settings: read-out: ED50 (the source's name)

Structure (SMILES) | EC50 [µg/mL]
CCCCC1=C(Br)/C(=C/Br)OC1=O | > 20

System: Penicillium oxalicum
Assay: Antimicrobial activity against Penicillium oxalicum at 0.1 ug
Type: functional
Settings: read-out: IZ
Procedure, shortened: as §1

Structure (SMILES) | zone of inhibition at 0.1 µg/disc [mm]
CCCCC1=C(Br)C(=C(Br)Br)OC1=O | 1

System: A-431
Assay: Cytotoxicity against human A431 cells
Type: functional
Settings: read-out: ED50 (the source's name)

Structure (SMILES) | EC50 [µg/mL]
CCCCC1=C(Br)C(=C(Br)Br)OC1=O | 10.5 (≈ 27 µM)
CCCCC1=C(Br)/C(=C/Br)OC1=O | > 20

System: Penicillium oxalicum
Assay: Antimicrobial activity against Penicillium oxalicum at 1.6 ug
Type: functional
Settings: read-out: IZ
Procedure, shortened: as §1

Structure (SMILES) | zone of inhibition at 1.6 µg/disc [mm]
Clc1ccc(COC(Cn2ccnc2)c2ccc(Cl)cc2Cl)c(Cl)c1 (stereo unspecified) [MICONAZOLE] | 5

System: HT-1080
Assay: Cytotoxicity against human HT1080 cells
Type: functional
Settings: read-out: ED50 (the source's name)

Structure (SMILES) | EC50 [µg/mL]
CCCCC1=C(Br)C(=C(Br)Br)OC1=O | > 20
CCCCC1=C(Br)/C(=C/Br)OC1=O | 2.2 (≈ 7.1 µM)

System: not listed separately
Assay: Cytotoxicity against human MEL-2 cells
Type: functional
Settings: MEL2, read-out: ED50 (the source's name)

Structure (SMILES) | EC50 [µg/mL]
CCCCC1=C(Br)C(=C(Br)Br)OC1=O | 4.2 (≈ 10.8 µM)
CCCCC1=C(Br)/C(=C/Br)OC1=O | 5.3 (≈ 17.1 µM)

System: Penicillium oxalicum
Assay: Antimicrobial activity against Penicillium oxalicum at 0.01 ug
Type: functional
Settings: not given
Procedure, shortened: as §1

Structure (SMILES) | Activity
CCCCC1=C(Br)C(=C(Br)Br)OC1=O | inactive

System: Micrococcus luteus
Assay: Antimicrobial activity against Micrococcus luteus at 5 ug
Type: functional, organism-based
Settings: not given
Procedure, shortened: as §1

Structure (SMILES) | Activity
CCCCC1=C(Br)C(=C(Br)Br)OC1=O | Active
CCCCC1=C(Br)/C(=C/Br)OC1=O | Active

System: LNCaP
Assay: Cytotoxicity against human LNCAP cells
Type: functional
Settings: read-out: ED50 (the source's name)

Structure (SMILES) | EC50 [µg/mL]
CCCCC1=C(Br)C(=C(Br)Br)OC1=O | 9.3 (≈ 23.9 µM)
CCCCC1=C(Br)/C(=C/Br)OC1=O | 7.3 (≈ 23.5 µM)

System: KB
Assay: Cytotoxicity against vinblastine-resistant human KB cells
Type: functional
Settings: read-out: ED50 (the source's name)
Procedure, shortened: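 The vinblastine-resistant KB-V1 line was tested both with and without added vinblastine in the cultured tumour-cell cytotoxicity panel. Results are reported as ED50.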

Structure (SMILES) | EC50 [µg/mL]
CCCCC1=C(Br)C(=C(Br)Br)OC1=O | > 20
CCCCC1=C(Br)/C(=C/Br)OC1=O | > 20

System: not listed separately
Assay: Cytotoxicity against human BCA1 cells
Type: functional
Settings: read-out: ED50 (the source's name)

Structure (SMILES) | EC50 [µg/mL]
CCCCC1=C(Br)C(=C(Br)Br)OC1=O | 6.4 (≈ 16.5 µM)
CCCCC1=C(Br)/C(=C/Br)OC1=O | 9.8 (≈ 31.6 µM)

System: Micrococcus luteus
Assay: Antimicrobial activity against Micrococcus luteus at 10 ug
Type: functional, organism-based
Settings: not given
Procedure, shortened: as §1

Structure (SMILES) | Activity
CCCCC1=C(Br)C(=C(Br)Br)OC1=O | Active
CCCCC1=C(Br)/C(=C/Br)OC1=O | Active

System: Penicillium oxalicum
Assay: Antimicrobial activity against Penicillium oxalicum at 1 ug
Type: functional
Settings: not given
Procedure, shortened: as §1

Structure (SMILES) | Activity
CCCCC1=C(Br)/C(=C/Br)OC1=O | inactive

Same assay, conditions: read-out: IZ

Structure (SMILES) | zone of inhibition at 1 µg/disc [mm]
CCCCC1=C(Br)C(=C(Br)Br)OC1=O | 8

System: Bacillus subtilis
Assay: Antimicrobial activity against Bacillus subtilis at 5 ug
Type: functional, organism-based
Settings: not given
Procedure, shortened: as §1

Structure (SMILES) | Activity
CCCCC1=C(Br)C(=C(Br)Br)OC1=O | Active
CCCCC1=C(Br)/C(=C/Br)OC1=O | inactive

System: Bacillus subtilis
Assay: Antimicrobial activity against Bacillus subtilis at 1 ug
Type: functional, organism-based
Settings: not given
Procedure, shortened: as §1

Structure (SMILES) | Activity
CCCCC1=C(Br)C(=C(Br)Br)OC1=O | inactive
CCCCC1=C(Br)/C(=C/Br)OC1=O | inactive

System: Escherichia coli
Assay: Antimicrobial activity against Escherichia coli at 0.1 ug
Type: functional, organism-based
Settings: not given
Procedure, shortened: as §1

Structure (SMILES) | Activity
CCCCC1=C(Br)C(=C(Br)Br)OC1=O | inactive
CCCCC1=C(Br)/C(=C/Br)OC1=O | inactive

System: Bacillus subtilis
Assay: Antimicrobial activity against Bacillus subtilis at 10 ug
Type: functional, organism-based
Settings: not given
Procedure, shortened: as §1

Structure (SMILES) | Activity
CCCCC1=C(Br)C(=C(Br)Br)OC1=O | Active
CCCCC1=C(Br)/C(=C/Br)OC1=O | Active

System: Escherichia coli
Assay: Antimicrobial activity against Escherichia coli at 5 ug
Type: functional, organism-based
Settings: not given
Procedure, shortened: as §1

Structure (SMILES) | Activity
CCCCC1=C(Br)C(=C(Br)Br)OC1=O | Active
CCCCC1=C(Br)/C(=C/Br)OC1=O | inactive
